Compounds with a hit are over-represented: about 0.58% of the library has one in this group of screens.
TRPML3 ag – human mucolipin-3 channel agonism. AID 1448. activation, % at 3 µM. 220,000 tested, 0.29% active. HEK293 TRPML3-YFP, Fluo-8 calcium fluorescence; 100% = the carbachol control signal;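 active = activation above its plate's cutoff, the mean activation of the plate's test wells plus 3 SD, cut at about 12% in these data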
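Test system – HEK293 line with stable expression of human TRPML3-YFP channel · Control set – carbachol 87 µM final as high control (100%), DMSO as low control (0%) · Signal – Fluo-8 calcium dye fluorescence, ex 470-495, em 515-575 nm · Incubation – 1-h 37 °C dye load, 5-s basal, 120-s post-compound reads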
V1aR counter – V1a receptor agonism, counter-screen for OXTR agonists; P37288; CHO-V1R cells, Fluo-8 calcium fluorescence, agonist mode; 0% DMSO, 100% 3 nM vasopressin; activation, % at 3 µM; 320,000 tested, 0.25% active; AID 2797;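 active = activation above the mean activation of all tested compounds plus 3 SD, per screening run, cut at about 20% in these data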;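 note: signal is peak over basal fluorescence ratio across a 100 second FLIPR read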
Target sequence (P37288 whole entry, looked up): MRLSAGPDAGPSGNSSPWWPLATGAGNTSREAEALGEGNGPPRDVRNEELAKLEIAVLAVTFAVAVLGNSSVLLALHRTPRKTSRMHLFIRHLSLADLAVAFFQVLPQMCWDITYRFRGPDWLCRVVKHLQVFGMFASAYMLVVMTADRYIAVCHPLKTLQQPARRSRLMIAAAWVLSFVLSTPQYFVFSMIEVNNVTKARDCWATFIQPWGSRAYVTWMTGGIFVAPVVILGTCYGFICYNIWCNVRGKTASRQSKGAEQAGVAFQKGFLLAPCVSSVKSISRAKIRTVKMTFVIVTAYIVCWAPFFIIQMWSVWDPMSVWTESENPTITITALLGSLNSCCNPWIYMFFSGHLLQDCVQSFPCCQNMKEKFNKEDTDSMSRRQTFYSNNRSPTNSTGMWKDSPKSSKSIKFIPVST
OXTR potentiate – potentiators of human oxytocin receptor; P30559; CHO-OTR cells, Fluo-8 calcium fluorescence, potentiator mode; 0% = oxytocin EC15, 100% = EC100; activation, % at 3 µM; 320,000 tested, 0.061% active;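 active = activation above that plate's cutoff, the mean activation of tested compounds plus 3 SD, cut at about 6.6% in these data, passing the limit was not always enough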
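assay system = CHO-OTR cells, human receptor | schedule = compound 6 min at room temperature before oxytocin, 100 s read | detection = Fluo-8 intracellular calcium fluorescence, ex 470-495, em 515-575 nm | evaluation = normalized max/min fluorescence ratio, % activation | control set = EC15 oxytocin alone as 0%, 75 nM oxytocin (EC100) as 100%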
OXTR ag – activates the human oxytocin receptor; P30559; activation, % at 3 µM; 320,000 tested, 0.32% active; CHO-OTR cells, Fluo-8 calcium fluorescence; normalized: DMSO 0%, oxytocin 100%;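 active = activation above the mean of all tested compounds plus 3 SD, cutoff set per screening run, cut at about 20% in these data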;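 note: peak over basal fluorescence ratio from a 100 s FLIPR kinetic read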
zfTRPN1 agonist – agonists of zebrafish TRPN1 channel | HEK293 zebrafish TRPN1-YFP, Fluo-8 calcium fluorescence; 100% = response to 87 µM carbachol | activation, % at 3 µM | 220,000 tested, 0.18% active;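 active = activation above its plate's cutoff, the mean activation of test wells on that plate plus 3 SD, cut at about 19% in these data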
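Material: zebrafish TRPN1-YFP in HEK293 cells. Doses: one dose of 3 µM, 0.3% DMSO. Incubation: dye 1 h 37 °C plus 30 min RT. Measured by: intracellular calcium fluorescence with Fluo-8.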
OXTR ag confirm – confirmation of human oxytocin receptor agonists. shares compounds with OXTR ag. CHO-OTR cells, Fluo-8 calcium fluorescence, agonist. activation, % at 3 µM. 390 tested, 20% active. AID 434963;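 active = mean activation above about 20% derived from the earlier single-dose screen, limit read from the data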;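 note: peak over minimum fluorescence ratio per well during a 100 second FLIPR read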
V1aR counter 3x – counter-screen for oxytocin receptor agonists: V1a receptor agonists. 390 tested, 10% active. AID 434991. CHO-V1R cells, Fluo-8 calcium fluorescence, agonist. activation, % at 3 µM. shares compounds with OXTR ag;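 active = mean activation over triplicate exceeds the hit threshold set in the earlier primary screen, cut at about 20% in these data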;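 note: peak over basal fluorescence ratio within a 100 second read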
A number is an active result; n = inactive; x = not tested or not shown; ! = not active in a repeat.

SMILES	TRPML3 ag	V1aR counter	OXTR potentiate	OXTR ag	zfTRPN1 agonist	OXTR ag confirm	V1aR counter 3x
CC1(c2ccc(OC(F)F)cc2)NC(=O)N(CC(=O)Nc2ccc(F)cc2)C1=O (stereo unspecified)	x	n	n	27	x	n	n
Cc1ccc(NC(=O)CN2C(=O)NC(C)(c3ccc(Cl)cc3)C2=O)cc1 (stereo unspecified)	x	n	n	22	x	n	n
Cc1cccc(Oc2ccc(NC(=O)C3=CC=CN4CCS(=O)(=O)N=C34)cc2)c1	x	n	n	21	x	n	n
O=C1COc2ccc(S(=O)(=O)N3CCN(c4ccccc4F)CC3)cc2N1	x	n	n	n	x	x	x
CCC1(CC)NC(=O)N(CC(=O)N2CCc3ccccc32)C1=O	x	n	n	n	x	x	x
CCOC(=O)/C(C#N)=C/N=c1ccc(C)cn1C	n	n	n	n	n	x	x
OC(CNC1CCCCCC1)COc1cccc2ccccc12 (stereo unspecified)	x	n	n	19.9	x	n	n
CN1CCCN(S(=O)(=O)c2ccc3ccccc3c2)CC1	x	n	n	n	x	x	x
COc1cc(/C=C2\SC(=S)N(NC(=O)c3cccnc3)C2=O)ccc1O	n	n	n	n	n	x	x
CCSc1ccc2c(c1)N(CCCN1CCN(C)CC1)c1ccccc1S2	x	n	n	n	x	x	x
COc1ccc(CCNCC(O)Cn2c3ccccc3c3ccccc32)cc1OC (stereo unspecified)	n	n	n	23	n	24	n
Cc1ccc(-n2nc3c(N4CCN(c5ccccc5)CC4)nnc(C)c3c2C)cc1	n	x	x	x	n	x	x
Cc1cccc(CCN2C(Nc3ccccc3)=NC[C@@H]2CC(C)C)c1	x	n	n	21.4	x	n	20.6
COc1ccc(CNC(=O)c2cccnc2Sc2ccc(Cl)cc2)cc1	n	n	n	21.8	n	n	n
COc1ccc(NC2CCCN(C(=O)CN3C(=O)c4ccccc4C3=O)C2)cc1OC (stereo unspecified)	x	n	n	n	x	x	x
Cc1ccccc1OCC(=O)OCC(=O)NCCc1ccccc1	x	n	n	n	x	x	x
CC(C)(C)c1ccc(C(=O)CCC(=O)OCC(=O)NCCc2ccc(S(N)(=O)=O)cc2)cc1	x	n	n	20	x	n	n
CC(C)Oc1ccc(C(CCN)C2CCCCC2)cc1 (stereo unspecified)	x	n	n	21	x	n	n
COc1cccc(/C=N/Nc2snc(SC)c2C#N)c1O	n	n	n	21.5	n	20.4	n
COc1ccc(C2NCCc3c2[nH]c2ccccc32)cc1CN1CCc2cc(OC)c(OC)cc2C1C (stereo unspecified)	n	x	x	x	n	x	x
COC(=O)c1cc(S(=O)(=O)N(C)C2CCCCC2)oc1C	n	n	n	n	n	x	x
CSc1ccc2c(c1)N(CCC1CCCCN1C)c1ccccc1S2 (stereo unspecified)	n	n	n	24	n	n	n
Cc1ccccc1S(=O)(=O)Cc1ccc(C(=O)N(C)C2CCCCC2)o1	x	n	n	n	x	x	x
O=C(CCCCCNC(=O)N1CCn2c1nc1ccccc12)NCCc1ccccc1	x	n	n	n	x	x	x
COc1ccc(Cl)cc1NC(=O)NCC1CCN(Cc2cc(C)ccc2C)CC1	x	n	n	21	x	n	n
SMILES	TRPML3 ag	V1aR counter	OXTR potentiate	OXTR ag	zfTRPN1 agonist	OXTR ag confirm	V1aR counter 3x
CCCCCCCCCCCCCCCC[N+](C)(C)CC	x	n	n	20.8	x	20.9	n
O=C1/C(=C/c2ccccc2)N=C(N2CCOCC2)N1c1cccc(Cl)c1	n	n	n	26	n	n	n
O=c1cc(-c2ccccc2Cl)oc2c(NS(=O)(=O)c3cc(Cl)cc(Cl)c3O)ccc(O)c12	n	n	n	27.9	n	n	n
NC(=O)c1cc([N+](=O)[O-])ccc1NCC1CCCCC1	x	n	n	n	x	x	x
CC(C)Cn1c(N)c(C(=O)COC(=O)c2ccc3c(c2)OCCO3)c(=O)n(C)c1=O	n	n	n	19.8	n	n	n
CCn1c2ccccc2c2cc(CNCc3ccc(OC)cc3OC)ccc21	n	n	n	23.2	n	n	n
c1ccc(COc2ccc(OCCCNC3CCCC3)cc2)cc1	n	n	n	21.4	n	n	n
CNS(=O)(=O)c1cc(N(C)S(=O)(=O)c2ccc(C)cc2)c(C)cc1C	n	n	n	n	n	x	x
COc1ccc(CC2(CO)CCN(CC3=Cc4cc(Cl)ccc4OC3)CC2)cc1	n	n	n	23	n	n	n
Cc1sc(NC(=O)CSc2nnc(COc3ccccc3)n2C)c(C#N)c1C	n	n	n	n	n	x	x
CCOc1ccccc1-c1c2cc(O)c(=O)cc-2oc2cc(O)c(O)cc12	n	x	x	x	n	x	x
Cc1ccnc(N/C=C(\C#N)c2nc(-c3cccc(Br)c3)cs2)c1	n	n	n	31	n	128	162
Oc1ccccc1CNc1cnc2ccccc2c1	n	n	n	22	n	n	n
CC(C)C[C@H](NC(=O)OC(C)(C)C)C(=O)N[C@@H](CO)[C@H](O)[C@@H]1C[C@@H]1C(=O)NC1CCCCC1	x	n	n	n	x	x	x
Cc1ccc(S(=O)(=O)Nc2cc(C(F)(F)F)ccc2N2CCOCC2)cc1	n	n	n	n	n	x	x
COc1cccc(NC(=O)Cn2nnc(C(=O)Nc3ccccc3)c2N)c1	n	n	n	n	n	x	x
c1cc2c(cc1C1CCCCC1)c1c3n2CCCNC3CCC1 (stereo unspecified)	n	n	n	26	n	n	n
COC(=O)[C@@]12CCCCN1[C@H](c1ccc(-c3ccc(OC)cc3)c(OC)c1)[C@@H]1C(=O)N(C)C(=O)[C@@H]12	x	n	n	n	x	x	x
OC(c1cc(C(F)(F)F)nc2c(Cl)cc(Cl)cc12)C1CCCCN1 (stereo unspecified)	n	n	n	23.1	n	n	n
CC(C)c1c(C(=O)N/N=C/c2cccs2)nnn1-c1nonc1N	x	n	n	20	x	n	n
N#C/C(=C\c1ccc(N2CCOCC2)o1)c1nc2ccccc2[nH]1	n	n	n	42.8	n	176.5	259.2
CCC(=O)Nc1ccc(C2=Nn3c(nnc3C(C)C)SC2)cc1	x	n	n	n	x	x	x
COC(=O)C1=C(C)N(Cc2ccccc2)C(=NCc2ccc(OC)cc2)N[C@H]1c1cccc(F)c1	x	n	n	24.5	x	n	n
CC(C)(CNC(=O)c1ccc(S(=O)(=O)Nc2cccc(C(F)(F)F)c2)cc1)N1CCOCC1	x	n	n	n	x	x	x
CC(=O)c1ccc(OCC(=O)Nc2cccc(S(=O)(=O)N3CCCC3)c2)cc1	x	n	n	n	x	x	x
NC(=O)c1ccc(NC(=O)COC(=O)C2COc3ccccc3O2)cc1 (stereo unspecified)	x	n	n	n	x	x	x
CC(NCC(O)COc1ccc2ccccc2c1)c1ccccc1 (stereo unspecified)	x	n	n	22	x	n	n
CSC1=NSC2=NC(=O)/C(=C\c3coc4ccccc4c3=O)C(=N)N12	15	n	n	26	29	329	488
